For data set [1], the target named is T1, Voltage-gated L-type calcium channel (Rattus norvegicus, UniProt P22002+Q02485+P27732). As to the kind of experiment: Pseudo Hill coefficient for inhibition of [3H](+)-PN200-110 binding to GH4C1 cells under depolarized conditions (50 mM K+). Format: cell-based. The conditions noted are these: gh4-c1. In a few lines: (§1)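 Intact GH4C1 cells attached to the culture dish, competition against [3H]-(+)-PN200-110 in depolarizing Hank's buffer (50 mM K+, pH 7.4). IC50 and slope from Hill equation fit; KI = IC50/(1+[L]/KD); n = 4-6 experiments, mean ± SEM.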

For data set [2], the target named is T2, Voltage-dependent L-type calcium channel subunit alpha-1C (Rattus norvegicus, UniProt P22002). As to the kind of experiment: Inhibition of [3H](+)-PN200-110 binding to calcium channels of rat heart membranes. Format: cell membranes, Membrane. In short, it runs like this: (§2)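 Using rat heart membranes (protein by Bradford), displacement of [3H]-(+)-PN200-110. IC50 and pseudo Hill slope from Hill equation fit; KI = IC50/(1+[L]/KD); n = 4-6 experiments.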

Data set [3] concerns the target T1, Voltage-gated L-type calcium channel. As to the kind of experiment: Pseudo Hill coefficient for inhibition of [3H](+)-PN200-110 binding to GH4C1 cells. Format: cell-based. The conditions noted are these: gh4-c1. In short, it runs like this:
(§3)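 Competition against [3H]-(+)-PN200-110 in GH4C1 membranes, protein by Bradford. IC50 and pseudo Hill slope from Hill equation fit of specific DPM bound; KI = IC50/(1+[L]/KD); n = 4-6 experiments.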

The target is the same in data set [4]. Description: Inhibition of [3H](+)-PN200-110 binding to calcium channels of GH4C1 cells under depolarized conditions (50 mM K+). It is filed as cell-based. The note with it: gh4-c1. In short, it runs like this:
as §1

Data set [5] deals with T2, Voltage-dependent L-type calcium channel subunit alpha-1C. As to the kind of experiment: Pseudo Hill coefficient for inhibition of [3H](+)-PN200-110 binding to calcium channels of rat heart membranes. It is filed as cell membranes, Membrane. In a few lines:
as §2

For data set [6], the target named is T1, Voltage-gated L-type calcium channel. As to the kind of experiment: Inhibition of [3H](+)-PN200-110 binding to calcium channels of rat GH4C1 cells. It is filed as cell-based. The conditions noted are these: gh4-c1. In short, it runs like this: as §3
Data set [7] is described as follows: Compound was tested for its inhibition of Barium currents in GH4C1 cells. Format: functional, cell-based, Rattus norvegicus. The conditions noted are these: gh4-c1.
Data set [8] concerns the target T1, Voltage-gated L-type calcium channel. As to the kind of experiment: Pseudo Hill coefficient for inhibition of [3H](+)-PN200-110 binding to calcium channels of rat cerebral cortex membrane. Format: tissue-based. In short, it runs like this:
(§4)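 Rat cerebral cortex membranes, protein by Bradford, competition with [3H]-(+)-PN200-110. IC50 and pseudo Hill slope from Hill equation fit of specific DPM bound; KI = IC50/(1+[L]/KD); n = 4-6 experiments.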

Data set [9] relates to GH4-C1. As to the kind of experiment: Pseudo Hill coefficient for the inhibition of Barium currents in GH4C1 cells was determined. The conditions noted are these: Rattus norvegicus. It is filed as cell-based. In short, it runs like this: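 Whole-cell voltage clamp of GH4C1 rat pituitary cells cultured 2-6 days, bathed in normal Tyrode's (pH 7.4). Held at -40 mV to inactivate T-type channels. Each DHP concentration (0.03-10 µM, increasing order) equilibrated 30 s, then a 200 or 50 ms pulse to +10 mV. Currents normalized to capacitance (pA/pF); IC50 and Hill slope fitted by Hill equation; 6-7 cells.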

Data set [10] addresses T1, Voltage-gated L-type calcium channel. As to the kind of experiment: Inhibition of [3H](+)-PN200-110 binding to calcium channels of rat cerebral cortex membrane. Format: tissue-based. In a few lines:
as §4

For data set [11] the target is unchanged. Description: Inhibition of [3H](+)-PN200-110 binding to calcium channels of GH4C1 cells. Format: cell-based. The conditions noted are these: gh4-c1. In a few lines:
as §3

In general, Ki refers to a measure of affinity in units of concentration, obtained from inhibition or displacement. In general, IC50 refers to the point on the concentration scale where inhibition reaches its midpoint. A low value points to inhibition by little substance.

Each structure is given as a SMILES string.

T2 sequence (P22002 whole entry): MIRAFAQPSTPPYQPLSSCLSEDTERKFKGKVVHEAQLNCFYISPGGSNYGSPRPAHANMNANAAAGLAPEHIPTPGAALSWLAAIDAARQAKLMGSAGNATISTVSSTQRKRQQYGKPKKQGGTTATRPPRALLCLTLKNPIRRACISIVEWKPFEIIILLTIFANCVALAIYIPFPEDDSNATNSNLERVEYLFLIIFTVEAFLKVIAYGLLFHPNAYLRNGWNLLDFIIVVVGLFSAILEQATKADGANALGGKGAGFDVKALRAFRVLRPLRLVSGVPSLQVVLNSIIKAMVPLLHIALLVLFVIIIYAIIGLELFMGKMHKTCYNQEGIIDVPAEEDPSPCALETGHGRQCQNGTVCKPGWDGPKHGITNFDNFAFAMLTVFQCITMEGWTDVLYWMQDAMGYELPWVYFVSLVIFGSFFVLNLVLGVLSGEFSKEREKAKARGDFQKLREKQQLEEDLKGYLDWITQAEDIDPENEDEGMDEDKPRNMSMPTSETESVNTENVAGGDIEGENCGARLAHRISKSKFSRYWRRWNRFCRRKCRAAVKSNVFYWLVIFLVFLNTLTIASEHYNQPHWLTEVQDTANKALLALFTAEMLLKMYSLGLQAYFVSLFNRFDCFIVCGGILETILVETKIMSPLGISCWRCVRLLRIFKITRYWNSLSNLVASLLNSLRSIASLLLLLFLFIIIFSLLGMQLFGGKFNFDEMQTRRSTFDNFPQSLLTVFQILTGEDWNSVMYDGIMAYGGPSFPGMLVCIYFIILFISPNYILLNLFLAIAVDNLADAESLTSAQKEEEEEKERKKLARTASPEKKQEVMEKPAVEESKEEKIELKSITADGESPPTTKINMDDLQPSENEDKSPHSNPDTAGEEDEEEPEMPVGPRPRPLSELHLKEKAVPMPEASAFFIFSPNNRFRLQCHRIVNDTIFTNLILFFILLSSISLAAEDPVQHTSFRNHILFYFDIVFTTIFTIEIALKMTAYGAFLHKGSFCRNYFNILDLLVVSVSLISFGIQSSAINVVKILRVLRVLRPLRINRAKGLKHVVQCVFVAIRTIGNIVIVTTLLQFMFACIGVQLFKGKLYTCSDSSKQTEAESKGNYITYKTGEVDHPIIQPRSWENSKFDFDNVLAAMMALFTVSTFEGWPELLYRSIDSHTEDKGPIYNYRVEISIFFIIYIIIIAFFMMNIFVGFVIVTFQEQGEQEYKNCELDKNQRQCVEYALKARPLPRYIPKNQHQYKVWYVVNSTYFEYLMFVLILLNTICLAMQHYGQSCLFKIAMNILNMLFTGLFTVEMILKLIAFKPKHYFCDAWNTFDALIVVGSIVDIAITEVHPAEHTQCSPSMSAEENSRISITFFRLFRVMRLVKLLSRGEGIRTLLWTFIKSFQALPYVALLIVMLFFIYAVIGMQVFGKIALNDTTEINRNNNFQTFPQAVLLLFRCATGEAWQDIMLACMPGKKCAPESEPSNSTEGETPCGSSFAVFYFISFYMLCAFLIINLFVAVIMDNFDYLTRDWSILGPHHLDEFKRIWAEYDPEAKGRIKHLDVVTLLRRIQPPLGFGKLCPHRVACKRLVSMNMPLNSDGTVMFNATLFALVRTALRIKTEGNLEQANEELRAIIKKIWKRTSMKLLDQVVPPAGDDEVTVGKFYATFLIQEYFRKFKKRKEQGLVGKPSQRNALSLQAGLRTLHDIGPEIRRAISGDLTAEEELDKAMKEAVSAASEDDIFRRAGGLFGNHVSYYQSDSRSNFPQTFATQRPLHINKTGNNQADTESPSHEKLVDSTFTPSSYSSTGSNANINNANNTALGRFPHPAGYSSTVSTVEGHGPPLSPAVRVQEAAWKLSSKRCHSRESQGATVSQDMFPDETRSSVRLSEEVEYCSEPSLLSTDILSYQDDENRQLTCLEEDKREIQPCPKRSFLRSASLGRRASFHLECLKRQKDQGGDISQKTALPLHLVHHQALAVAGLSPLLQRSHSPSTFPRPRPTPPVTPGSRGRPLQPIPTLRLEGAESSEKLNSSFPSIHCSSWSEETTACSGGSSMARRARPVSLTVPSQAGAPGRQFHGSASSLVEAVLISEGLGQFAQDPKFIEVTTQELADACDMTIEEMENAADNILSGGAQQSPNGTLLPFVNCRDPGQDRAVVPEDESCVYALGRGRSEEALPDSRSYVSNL

As to `COC(=O)C1=C(C)NC(C)=C(C(=O)OCCCCCCCC[N+](C)(C)C)C1c1cccc([N+](=O)[O-])c1.[I-]` (racemic), the nH came out at 1.3 in data set [1]; 1.5 in [3]; 1.1 in [5]; 1.4 in data set [8]; 0.9 in data set [9]. Moreover, the Ki in [2] was found to be 0.0992 µM; in data set [4] it was 0.0686 µM; in data set [6] it was 0.0168 µM; in [10], 0.0372 µM. Also, the 50% inhibitory concentration (IC50) in data set [7] is 1.5 µM.
Regarding `COC(=O)C1=C(C)NC(C)=C(C(=O)OCC[N+](C)(C)C)[C@@H]1c1cccc([N+](=O)[O-])c1.[I-]`, the nH was 0.5 in [1]; 0.6 in data set [3]; 0.9 in data set [5]; 0.8 in data set [8]; 0.3 in [9]. Moreover, the Ki in [11] was 48.12 µM; in data set [2], 13.7 µM; in data set [4] it was 3.988 µM; in data set [10] it was 14.013 µM. The compound further had a half-maximal inhibitory concentration (IC50) in data set [7] of 271 µM.
Turning to `COC(=O)C1=C(C)NC(C)=C(C(=O)OCCCCCCCC[N+](C)(C)C)[C@H]1c1cccc([N+](=O)[O-])c1.[I-]`, the nH in [1] is 1.1; in data set [3], 1.3; in [5], 1.2; in data set [8], 1.6; in [9], 1. Further, the Ki in data set [2] amounted to 0.008 µM; in data set [4], 0.1292 µM; in data set [6], 0.0114 µM; in [10] it was 0.0246 µM. Moreover, 1.4 µM corresponded to half-maximal inhibition in data set [7] (IC50).
On to `COC(=O)C1=C(C)NC(C)=C(C(=O)OCC[N+](C)(C)C)[C@H]1c1cccc([N+](=O)[O-])c1.[I-]`, for which the nH in data set [1] was 0.9; in data set [3], 0.9; in data set [5], 1; in data set [8], 0.9; in data set [9] it was 0.4. Further, the Ki worked out at 0.999 µM in data set [2], 0.651 µM in [4], 1.94 µM in [6] and 1.246 µM in data set [10]. The compound also showed an IC50 in data set [7] of 28.1 µM.
For `COC(=O)C1=C(C)NC(C)=C(C(=O)OCC[N+](C)(C)C)C1c1cccc([N+](=O)[O-])c1.[I-]` (racemic), the nH amounted to 1.7 in data set [1]; 0.9 in data set [3]; 1 in [5]; 1 in data set [8]; 0.7 in data set [9]. Besides, the inhibitory constant (Ki) in data set [11] was found to be 2.111 µM; in [2], 1.51 µM; in [4], 0.2485 µM; in data set [10], 1.372 µM. The compound also yielded an IC50 in data set [7] of 17.7 µM.
In the case of `COC(=O)C1=C(C)NC(C)=C(C(=O)OCCCCCCCC[N+](C)(C)C)[C@@H]1c1cccc([N+](=O)[O-])c1.[I-]`, the nH in [1] stood at 1; in [3], 1.2; in data set [5] it was 1.1; in data set [8] it was 1; in data set [9], 0.8. The Ki in data set [2] amounted to 0.497 µM; in data set [4], 0.895 µM; in data set [6] it was 0.42 µM; in [10], 0.7178 µM. The compound also gave an IC50 in data set [7] of 5.1 µM.

For the origin of these results see ChEMBL document CHEMBL1133009, “Permanently charged chiral 1,4-dihydropyridines: molecular probes of L-type calcium channels. Synthesis and pharmacological characterization of methyl(omega-trimethylalkylammonium) 1,4-dihydro-2,6-dimethyl-4-(3-nitrophenyl)-3,5-pyridinedicarboxylate iodide, calcium channel antagonists” (J Med Chem, 2000).
